Laboratory results taken from ChEMBL document CHEMBL1137710, “Synthesis and in vitro antitumor activity of new quinoxaline derivatives” (2009).

How the values were obtained:
Assay type in all cases: functional
EKVX = experiment: Growth inhibition of human EKVX cells after 48 hrs by sulforhodamine B assay
Outline: (§1)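 NCI 60-human-tumor-cell-line panel, with compounds tested over a 5-log dose range. Values are taken from dose-response curves as log10 molar concentrations: GI50 is 50% net growth inhibition, TGI is total growth inhibition, and LC50 is 50% net cell death.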

KM12 = experiment: Growth inhibition of human KM12 cells after 48 hrs by sulforhodamine B assay; details: KM12, 48 h; outline: as §1
SK-OV-3 = experiment: Growth inhibition of human SKOV3 cells after 48 hrs by sulforhodamine B assay; details: SK-OV-3, 48 h; outline: as §1
HT-29 = experiment: Growth inhibition of human HT-29 cells after 48 hrs by sulforhodamine B assay; details: HT-29, 48 h; outline: as §1
SN12C = experiment: Growth inhibition of human SN12C cells after 48 hrs by sulforhodamine B assay
Outline: (§2)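 Run in the NCI 60-human-tumour-cell-line panel, tested over a 5-log dose range. Dose–response curves gave three values per cell line, each as a log10 molar concentration: GI50 (50% inhibition of net cell growth), TGI (total inhibition of net growth) and LC50 (50% net cell death). The mean graph midpoint is the arithmetic mean over all lines, with insensitive lines entered at the highest concentration tested.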

NCI/ADR-RES = experiment: Growth inhibition of human NCI/ADR-RES cells after 48 hrs by sulforhodamine B assay; outline: as §1
CAKI-1 = experiment: Growth inhibition of human Caki1 cells after 48 hrs by sulforhodamine B assay; details: CAKI-1, 48 h; outline: as §1
UACC-62 = experiment: Growth inhibition of human UACC62 cells after 48 hrs by sulforhodamine B assay; details: UACC-62, 48 h; outline: as §2
TK-10 = experiment: Growth inhibition of human TK10 cells after 48 hrs by sulforhodamine B assay; details: TK-10, 48 h; outline: as §2
OVCAR-3 = experiment: Growth inhibition of human OVCAR-3 cells after 48 hrs by sulforhodamine B assay; details: OVCAR-3, 48 h; outline: as §1
NCI-H226 = experiment: Growth inhibition of human NCI-H226 cells after 48 hrs by sulforhodamine B assay; details: NCI-H226, 48 h; outline: as §1
A498 = experiment: Growth inhibition of human A498 cells after 48 hrs by sulforhodamine B assay; details: A498, 48 h; outline: as §1
BT-549 = experiment: Growth inhibition of human BT549 cells after 48 hrs by sulforhodamine B assay; details: BT-549, 48 h; outline: as §1
K562 = experiment: Growth inhibition of human K562 cells after 48 hrs by sulforhodamine B assay; details: K562, 48 h; outline: as §1
HL-60(TB) = experiment: Growth inhibition of human HL-60(TB) cells after 48 hrs by sulforhodamine B assay; details: HL-60, 48 h
Outline: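 Tested only on compounds active in a three-line prescreen, in the NCI 60-human-tumour-cell-line panel over a 5-log dose range. Values come from dose–response curves as log10 molar GI50, the concentration inhibiting 50% net cell growth. Log10 TGI (total growth inhibition) and log10 LC50 (50% net cell death) were derived too. Mean graph midpoints include insensitive lines at the highest concentration tested.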

NCI-H460 = experiment: Growth inhibition of human NCI-H460 cells after 48 hrs by sulforhodamine B assay; details: NCI-H460, 48 h; outline: as §1
786-0 = experiment: Growth inhibition of human 786-0 cells after 48 hrs by sulforhodamine B assay; details: 786-0, 48 h; outline: as §1
NCI-H522 = experiment: Growth inhibition of human NCI-H522 cells after 48 hrs by sulforhodamine B assay; details: NCI-H522, 48 h; outline: as §1
UO-31 = experiment: Growth inhibition of human UO31 cells after 48 hrs by sulforhodamine B assay; details: UO-31, 48 h; outline: as §2
HOP-92 = experiment: Growth inhibition of human HOP92 cells after 48 hrs by sulforhodamine B assay; details: HOP-92, 48 h; outline: as §1
SF-539 = experiment: Growth inhibition of human SF539 cells after 48 hrs by sulforhodamine B assay; details: SF-539, 48 h; outline: as §1
OVCAR-4 = experiment: Growth inhibition of human OVCAR4 cells after 48 hrs by sulforhodamine B assay; details: OVCAR-4, 48 h; outline: as §1
HOP-62 = experiment: Growth inhibition of human HOP62 cells after 48 hrs by sulforhodamine B assay; details: HOP-62, 48 h; outline: as §1
MDA-MB-231 = experiment: Growth inhibition of human MDA-MB-231 cells after 48 hrs by sulforhodamine B assay; details: MDA-MB-231, 48 h; outline: as §1
M14 = experiment: Growth inhibition of human M14 cells after 48 hrs by sulforhodamine B assay; details: M14, 48 h; outline: as §1
HCT-15 = experiment: Growth inhibition of human HCT15 cells after 48 hrs by sulforhodamine B assay; details: HCT-15, 48 h; outline: as §1
[1] = read-out: pLC50 (the source's name) (converted)

Structure (SMILES): Nc1cc(N)c2nc(-c3ccccc3)c(NCc3ccc(F)cc3)nc2c1
- GI50 (EKVX): 1.91 µM
- LC50 (50% net cell kill) (EKVX): 8.71 µM
- TGI (EKVX; read-out: pTGI (converted)): 4.07 µM
- GI50 (KM12): 2.82 µM
- LC50 (50% net cell kill) (KM12): > 100 µM
- TGI (KM12; read-out: pTGI (converted)): 7.41 µM
- GI50 (SK-OV-3): 12.9 µM
- CC50 (SK-OV-3; [1]): 53.7 µM
- TGI (SK-OV-3; read-out: pTGI (converted)): 26.3 µM
- GI50 (HT-29): 3.16 µM
- LC50 (HT-29): > 100 µM
- TGI (HT-29; read-out: pTGI (converted)): 12.6 µM
- GI50 (SN12C): 7.59 µM
- CC50 (SN12C; [1]): 64.6 µM
- TGI (SN12C; read-out: pTGI (converted)): 23.4 µM
- GI50 (NCI/ADR-RES): 2.45 µM
- CC50 (NCI/ADR-RES; [1]): 28.2 µM
- TGI (NCI/ADR-RES; read-out: pTGI (converted)): 5.75 µM
- GI50 (CAKI-1): 15.1 µM
- CC50 (CAKI-1; [1]): 89.1 µM
- TGI (CAKI-1; read-out: pTGI (converted)): 37.2 µM
- GI50 (UACC-62): 15.5 µM
- CC50 (UACC-62; [1]): 56.2 µM
- TGI (UACC-62; read-out: pTGI (converted)): 29.5 µM
- GI50 (TK-10): 5.89 µM
- CC50 (TK-10; [1]): 53.7 µM
- TGI (TK-10; read-out: pTGI (converted)): 20 µM
- GI50 (OVCAR-3): 2.4 µM
- CC50 (OVCAR-3; [1]): > 100 µM
- TGI (OVCAR-3; read-out: pTGI (converted)): 6.46 µM
- GI50 (NCI-H226): 22.4 µM
- LC50 (NCI-H226): > 100 µM
- TGI (NCI-H226; read-out: pTGI (converted)): 47.9 µM
- GI50 (A498): 17 µM
- CC50 (A498; [1]): 57.5 µM
- TGI (A498; read-out: pTGI (converted)): 30.9 µM
- GI50 (BT-549): 1.7 µM
- CC50 (BT-549; [1]): 6.31 µM
- TGI (BT-549; read-out: pTGI (converted)): 3.24 µM
- GI50 (K562): 4.37 µM
- LC50 (K562): > 100 µM
- TGI (K562; read-out: pTGI (converted)): > 100 µM
- GI50 (HL-60(TB)): 3.89 µM
- LC50 (HL-60(TB)): > 100 µM
- TGI (HL-60(TB); read-out: pTGI (converted)): > 100 µM
- GI50 (NCI-H460): 4.07 µM
- LC50 (50% net cell kill) (NCI-H460): > 100 µM
- TGI (NCI-H460; read-out: pTGI (converted)): 25.7 µM
- GI50 (786-0): 23.4 µM
- CC50 (786-0; [1]): > 100 µM
- TGI (786-0; read-out: pTGI (converted)): 61.7 µM
- GI50 (NCI-H522): > 100 µM
- LC50 (NCI-H522): > 100 µM
- TGI (NCI-H522; read-out: pTGI (converted)): > 100 µM
- GI50 (UO-31): 3.8 µM
- CC50 (UO-31; [1]): > 100 µM
- TGI (UO-31; read-out: pTGI (converted)): > 100 µM
- GI50 (HOP-92): 3.31 µM
- LC50 (50% net cell death) (HOP-92): > 100 µM
- TGI (HOP-92; read-out: pTGI (converted)): 6.92 µM
- GI50 (SF-539): 1.82 µM
- LC50 (SF-539): 6.92 µM
- TGI (SF-539; read-out: pTGI (converted)): 3.55 µM
- GI50 (OVCAR-4): 1.7 µM
- CC50 (OVCAR-4; [1]): 60.3 µM
- TGI (OVCAR-4; read-out: pTGI (converted)): 8.13 µM
- GI50 (HOP-62): 38.9 µM
- LC50 (HOP-62): > 100 µM
- TGI (HOP-62; read-out: pTGI (converted)): > 100 µM
- GI50 (MDA-MB-231): 2.14 µM
- CC50 (MDA-MB-231; [1]): 19.5 µM
- TGI (MDA-MB-231; read-out: pTGI (converted)): 5.13 µM
- GI50 (M14): 23.4 µM
- CC50 (M14; [1]): > 100 µM
- TGI (M14; read-out: pTGI (converted)): 56.2 µM
- GI50 (HCT-15): 3.31 µM
- LC50 (HCT-15): > 100 µM
- TGI (HCT-15; read-out: pTGI (converted)): 19.1 µM
